Source: ChEMBL document CHEMBL5034013, “Discovery of VNRX-7145 (VNRX-5236 Etzadroxil): An Orally Bioavailable β-Lactamase Inhibitor for Enterobacterales Expressing Ambler Class A, C, and D Enzymes” (J Med Chem, 2021)

molecular target: not listed separately; experiment: Inhibition of bacterial beta-lactamase OXA-48 using nitrocefin as substrate preincubated for 15 mins followed by substrate addition and measured after 10 mins by spectrophotometric analysis; design: species or system Bacteria; conditions: not given
Summary of the method: (§1)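 IC50 is the mean of duplicate runs on separate days. A run was repeated automatically if it differed by more than 20% from the previous result.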

Compound	IC50 [nM]
O=C(CCC(F)(F)F)N[C@H]1Cc2cccc(C(=O)O)c2OB1O	1620
N#CCCC(=O)N[C@H]1Cc2cccc(C(=O)O)c2OB1O	687
NC(=O)CCC(=O)N[C@H]1Cc2cccc(C(=O)O)c2OB1O	1790
C#CCCC(=O)N[C@H]1Cc2cccc(C(=O)O)c2OB1O	627
NS(=O)(=O)CCC(=O)N[C@H]1Cc2cccc(C(=O)O)c2OB1O	8550
CS(=O)(=O)NCCC(=O)N[C@H]1Cc2cccc(C(=O)O)c2OB1O	4670
CCCC(=O)N[C@H]1Cc2cccc(C(=O)O)c2OB1O	426
CC(F)(F)CCC(=O)N[C@H]1Cc2cccc(C(=O)O)c2OB1O	2390

test system: Escherichia coli; experiment: Antibacterial activity against Escherichia coli J53 expressing SHV-5/TEM-1/AmpC assessed as concentration required to restore ceftibuten activity incubated for 16 to 20 hrs in presence of 1 ug/ml ceftibuten by broth microdilution method; assay type: functional; conditions: time 16-20 hrs

Compound	Activity [µg/mL]
O=C(CCC(F)(F)F)N[C@H]1Cc2cccc(C(=O)O)c2OB1O	0.03
N#CCCC(=O)N[C@H]1Cc2cccc(C(=O)O)c2OB1O	0.03
NC(=O)CCC(=O)N[C@H]1Cc2cccc(C(=O)O)c2OB1O	2
C#CCCC(=O)N[C@H]1Cc2cccc(C(=O)O)c2OB1O	1
NS(=O)(=O)CCC(=O)N[C@H]1Cc2cccc(C(=O)O)c2OB1O	0.12
CS(=O)(=O)NCCC(=O)N[C@H]1Cc2cccc(C(=O)O)c2OB1O	0.016
CCCC(=O)N[C@H]1Cc2cccc(C(=O)O)c2OB1O	0.016
CC(F)(F)CCC(=O)N[C@H]1Cc2cccc(C(=O)O)c2OB1O	0.03

molecular target: not listed separately; experiment: Inhibition of bacterial beta-lactamase KPC-2 using imipenem as substrate preincubated for 15 mins followed by substrate addition and measured after 10 mins by spectrophotometric analysis; design: species or system Bacteria; conditions: not given; summary of the method: as §1

Compound	IC50 [nM]
O=C(CCC(F)(F)F)N[C@H]1Cc2cccc(C(=O)O)c2OB1O	43
N#CCCC(=O)N[C@H]1Cc2cccc(C(=O)O)c2OB1O	33
NC(=O)CCC(=O)N[C@H]1Cc2cccc(C(=O)O)c2OB1O	69
C#CCCC(=O)N[C@H]1Cc2cccc(C(=O)O)c2OB1O	31
NS(=O)(=O)CCC(=O)N[C@H]1Cc2cccc(C(=O)O)c2OB1O	35
CS(=O)(=O)NCCC(=O)N[C@H]1Cc2cccc(C(=O)O)c2OB1O	28
CCCC(=O)N[C@H]1Cc2cccc(C(=O)O)c2OB1O	93
CC(F)(F)CCC(=O)N[C@H]1Cc2cccc(C(=O)O)c2OB1O	41

molecular target: not listed separately; experiment: Inhibition of bacterial beta-lactamase AmpC using nitrocefin as substrate preincubated for 15 mins followed by substrate addition and measured after 10 mins by spectrophotometric analysis; design: species or system Bacteria; conditions: not given; summary of the method: as §1

Compound	IC50 [nM]
O=C(CCC(F)(F)F)N[C@H]1Cc2cccc(C(=O)O)c2OB1O	9
N#CCCC(=O)N[C@H]1Cc2cccc(C(=O)O)c2OB1O	14
NC(=O)CCC(=O)N[C@H]1Cc2cccc(C(=O)O)c2OB1O	6
C#CCCC(=O)N[C@H]1Cc2cccc(C(=O)O)c2OB1O	6
NS(=O)(=O)CCC(=O)N[C@H]1Cc2cccc(C(=O)O)c2OB1O	3
CS(=O)(=O)NCCC(=O)N[C@H]1Cc2cccc(C(=O)O)c2OB1O	5
CCCC(=O)N[C@H]1Cc2cccc(C(=O)O)c2OB1O	9
CC(F)(F)CCC(=O)N[C@H]1Cc2cccc(C(=O)O)c2OB1O	7

test system: Klebsiella pneumoniae; experiment: Antibacterial activity against Klebsiella pneumoniae 196477 expressing AmpC/CMY-2/TEM-1/CTX-M-15 assessed as concentration required to restore ceftibuten activity incubated for 16 to 20 hrs in presence of 1 ug/ml ceftibuten by broth microdilution method; assay type: functional; conditions: time 16-20 hrs

Compound	Activity [µg/mL]
O=C(CCC(F)(F)F)N[C@H]1Cc2cccc(C(=O)O)c2OB1O	0.5
N#CCCC(=O)N[C@H]1Cc2cccc(C(=O)O)c2OB1O	0.03
NC(=O)CCC(=O)N[C@H]1Cc2cccc(C(=O)O)c2OB1O	0.016
C#CCCC(=O)N[C@H]1Cc2cccc(C(=O)O)c2OB1O	0.06
NS(=O)(=O)CCC(=O)N[C@H]1Cc2cccc(C(=O)O)c2OB1O	0.03
CS(=O)(=O)NCCC(=O)N[C@H]1Cc2cccc(C(=O)O)c2OB1O	0.03
CCCC(=O)N[C@H]1Cc2cccc(C(=O)O)c2OB1O	0.03
CC(F)(F)CCC(=O)N[C@H]1Cc2cccc(C(=O)O)c2OB1O	0.12

test system: not listed separately; experiment: Oral bioavailability in rat at 10 mg/kg administered as cassette dose measured by UPLC-MS/MS; assay type: ADME, organism-based; conditions: in vivo
Summary of the method: (§2)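 Ester prodrugs are given to rats by oral gavage, some as a cassette with another ester. F is the percent absolute oral bioavailability of the parent, corrected for the MW difference between prodrug and parent.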

bioavailability [%]	Compound
33	CCC(=O)N[C@H]1Cc2cccc(C(=O)OCOC(=O)OC(CC)CC)c2OB1O
23	CCC(=O)N[C@H]1Cc2cccc(C(=O)OCOC(=O)OC(C)C)c2OB1O
38	CCC(=O)N[C@H]1Cc2cccc(C(=O)OCOC(=O)C(C)C)c2OB1O
24	CCC(=O)N[C@H]1Cc2cccc(C(=O)OCOC(=O)OC3CCCC3)c2OB1O
19	CCC(=O)N[C@H]1Cc2cccc(C(=O)OCOC(=O)C3CCCC3)c2OB1O
28	CCOC(C)(C)C(=O)OCOC(=O)c1cccc2c1OB(O)[C@@H](NC(=O)CC)C2
10	CCC(=O)N[C@H]1Cc2cccc(C(=O)OCOC(C)=O)c2OB1O

same assay, conditions: in vivo, 10 mg/kg, in the assay text read “measured” for “administered as cassette dose measured”

bioavailability [%]	Compound
95	CC(=O)CCC(=O)N[C@H]1Cc2cccc(C(=O)OCOC(=O)C(C)(C)C)c2OB1O
20	CC(C)(C)C(=O)OCOC(=O)c1cccc2c1OB(O)[C@@H](NC(=O)CCC#N)C2

test system: Escherichia coli; experiment: Antibacterial activity against Escherichia coli 786978 expressing KPC assessed as concentration required to restore ceftibuten activity incubated for 16 to 20 hrs in presence of 1 ug/ml ceftibuten by broth microdilution method; assay type: functional; conditions: time 16-20 hrs

Compound	Activity [µg/mL]
O=C(CCC(F)(F)F)N[C@H]1Cc2cccc(C(=O)O)c2OB1O	1
N#CCCC(=O)N[C@H]1Cc2cccc(C(=O)O)c2OB1O	0.5
NC(=O)CCC(=O)N[C@H]1Cc2cccc(C(=O)O)c2OB1O	1
C#CCCC(=O)N[C@H]1Cc2cccc(C(=O)O)c2OB1O	1
NS(=O)(=O)CCC(=O)N[C@H]1Cc2cccc(C(=O)O)c2OB1O	1
CS(=O)(=O)NCCC(=O)N[C@H]1Cc2cccc(C(=O)O)c2OB1O	0.5
CCCC(=O)N[C@H]1Cc2cccc(C(=O)O)c2OB1O	0.5
CC(F)(F)CCC(=O)N[C@H]1Cc2cccc(C(=O)O)c2OB1O	1

test system: Klebsiella pneumoniae; experiment: Antibacterial activity against Klebsiella pneumoniae 156309 expressing SHV-11/TEM-1/KPC-2 assessed as concentration required to restore ceftibuten activity incubated for 16 to 20 hrs in presence of 1 ug/ml ceftibuten by broth microdilution method; assay type: functional; conditions: time 16-20 hrs

Compound	Activity [µg/mL]
O=C(CCC(F)(F)F)N[C@H]1Cc2cccc(C(=O)O)c2OB1O	2
N#CCCC(=O)N[C@H]1Cc2cccc(C(=O)O)c2OB1O	2
NC(=O)CCC(=O)N[C@H]1Cc2cccc(C(=O)O)c2OB1O	2
C#CCCC(=O)N[C@H]1Cc2cccc(C(=O)O)c2OB1O	2
NS(=O)(=O)CCC(=O)N[C@H]1Cc2cccc(C(=O)O)c2OB1O	2
CS(=O)(=O)NCCC(=O)N[C@H]1Cc2cccc(C(=O)O)c2OB1O	1
CCCC(=O)N[C@H]1Cc2cccc(C(=O)O)c2OB1O	1
CC(F)(F)CCC(=O)N[C@H]1Cc2cccc(C(=O)O)c2OB1O	4

test system: not listed separately; experiment: Oral bioavailability in rat at 3 mg/kg administered as cassette dose measured by UPLC-MS/MS; assay type: ADME, organism-based; conditions: in vivo; summary of the method: as §2

bioavailability [%]	Compound
< 5	CCOC(=O)c1cccc2c1OB(O)[C@@H](NC(=O)CC)C2
< 5	CCOC(=O)c1cccc2c1OB(O)[C@@H](NC(=O)CCC(N)=O)C2

Second part, the molecule before the results:

Compound	bioavailability [%]
CC(C)(C)C(=O)OCOC(=O)c1cccc2c1OB(O)[C@@H](NC(=O)CCC(N)=O)C2	< 5
CC(C)(C)C(=O)OCOC(=O)c1cccc2c1OB(O)[C@@H](NC(=O)CCNS(C)(=O)=O)C2	< 5
CCOC(=O)c1cccc2c1OB(O)[C@@H](NC(=O)CCNS(N)(=O)=O)C2	< 5

same assay, conditions: in vivo, 3 mg/kg

F [%]	Compound
31	CCCC(=O)N[C@H]1Cc2cccc(C(=O)OCOC(=O)C(C)(C)C)c2OB1O

molecular target: not listed separately; experiment: Inhibition of bacterial beta-lactamase SHV-5 using cefotaxime as substrate preincubated for 15 mins followed by substrate addition and measured after 10 mins by spectrophotometric analysis; design: species or system Bacteria; conditions: not given; summary of the method: as §1

Compound	IC50 [nM]
O=C(CCC(F)(F)F)N[C@H]1Cc2cccc(C(=O)O)c2OB1O	8
N#CCCC(=O)N[C@H]1Cc2cccc(C(=O)O)c2OB1O	12
NC(=O)CCC(=O)N[C@H]1Cc2cccc(C(=O)O)c2OB1O	514
C#CCCC(=O)N[C@H]1Cc2cccc(C(=O)O)c2OB1O	17
NS(=O)(=O)CCC(=O)N[C@H]1Cc2cccc(C(=O)O)c2OB1O	8
CS(=O)(=O)NCCC(=O)N[C@H]1Cc2cccc(C(=O)O)c2OB1O	12
CCCC(=O)N[C@H]1Cc2cccc(C(=O)O)c2OB1O	36

test system: Escherichia coli; experiment: Antibacterial activity against Escherichia coli 664507 expressing OXA-48 assessed as concentration required to restore ceftibuten activity incubated for 16 to 20 hrs in presence of 1 ug/ml ceftibuten by broth microdilution method; assay type: functional; conditions: time 16-20 hrs
Summary of the method: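 Tested against a 25-strain challenge panel of clinical E. coli and K. pneumoniae isolates carrying ESBL (n = 5), KPC (n = 11), class C (n = 4) or OXA-48 (n = 5) β-lactamases. Ceftibuten was held at 1 μg/mL while the BLI concentration varied. The read-out was the BLI concentration that rescued ceftibuten activity.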

Compound	Activity [µg/mL]
O=C(CCC(F)(F)F)N[C@H]1Cc2cccc(C(=O)O)c2OB1O	0.25
N#CCCC(=O)N[C@H]1Cc2cccc(C(=O)O)c2OB1O	0.12
NC(=O)CCC(=O)N[C@H]1Cc2cccc(C(=O)O)c2OB1O	0.06
C#CCCC(=O)N[C@H]1Cc2cccc(C(=O)O)c2OB1O	0.5
NS(=O)(=O)CCC(=O)N[C@H]1Cc2cccc(C(=O)O)c2OB1O	0.12
CS(=O)(=O)NCCC(=O)N[C@H]1Cc2cccc(C(=O)O)c2OB1O	0.03
CCCC(=O)N[C@H]1Cc2cccc(C(=O)O)c2OB1O	0.25
CC(F)(F)CCC(=O)N[C@H]1Cc2cccc(C(=O)O)c2OB1O	0.25

test system: Klebsiella pneumoniae; experiment: Antibacterial activity against Klebsiella pneumoniae expressing OXA-48 assessed as concentration required to restore ceftibuten activity incubated for 16 to 20 hrs in presence of 1 ug/ml ceftibuten by broth microdilution method; assay type: functional; conditions: time 16-20 hrs

Compound	Activity [µg/mL]
O=C(CCC(F)(F)F)N[C@H]1Cc2cccc(C(=O)O)c2OB1O	8
N#CCCC(=O)N[C@H]1Cc2cccc(C(=O)O)c2OB1O	2
NC(=O)CCC(=O)N[C@H]1Cc2cccc(C(=O)O)c2OB1O	0.5
C#CCCC(=O)N[C@H]1Cc2cccc(C(=O)O)c2OB1O	4
NS(=O)(=O)CCC(=O)N[C@H]1Cc2cccc(C(=O)O)c2OB1O	2
CS(=O)(=O)NCCC(=O)N[C@H]1Cc2cccc(C(=O)O)c2OB1O	2
CCCC(=O)N[C@H]1Cc2cccc(C(=O)O)c2OB1O	1
CC(F)(F)CCC(=O)N[C@H]1Cc2cccc(C(=O)O)c2OB1O	4

test system: Escherichia coli; experiment: Antibacterial activity against Escherichia coli expressing CTX-M-15/TEM-1 assessed as concentration required to restore ceftibuten activity incubated for 16 to 20 hrs in presence of 1 ug/ml ceftibuten by broth microdilution method; assay type: functional; conditions: time 16-20 hrs

Compound	Activity [µg/mL]
O=C(CCC(F)(F)F)N[C@H]1Cc2cccc(C(=O)O)c2OB1O	1
N#CCCC(=O)N[C@H]1Cc2cccc(C(=O)O)c2OB1O	0.12
NC(=O)CCC(=O)N[C@H]1Cc2cccc(C(=O)O)c2OB1O	0.12
C#CCCC(=O)N[C@H]1Cc2cccc(C(=O)O)c2OB1O	0.25
NS(=O)(=O)CCC(=O)N[C@H]1Cc2cccc(C(=O)O)c2OB1O	0.25
CS(=O)(=O)NCCC(=O)N[C@H]1Cc2cccc(C(=O)O)c2OB1O	0.12
CCCC(=O)N[C@H]1Cc2cccc(C(=O)O)c2OB1O	0.12
CC(F)(F)CCC(=O)N[C@H]1Cc2cccc(C(=O)O)c2OB1O	0.5

test system: Klebsiella pneumoniae; experiment: Antibacterial activity against Klebsiella pneumoniae expressing SHV-12/TEM-1 assessed as concentration required to restore ceftibuten activity incubated for 16 to 20 hrs in presence of 1 ug/ml ceftibuten by broth microdilution method; assay type: functional; conditions: time 16-20 hrs

Compound	Activity [µg/mL]
O=C(CCC(F)(F)F)N[C@H]1Cc2cccc(C(=O)O)c2OB1O	0.06
N#CCCC(=O)N[C@H]1Cc2cccc(C(=O)O)c2OB1O	0.06
NC(=O)CCC(=O)N[C@H]1Cc2cccc(C(=O)O)c2OB1O	0.12
C#CCCC(=O)N[C@H]1Cc2cccc(C(=O)O)c2OB1O	0.06
NS(=O)(=O)CCC(=O)N[C@H]1Cc2cccc(C(=O)O)c2OB1O	0.06
CS(=O)(=O)NCCC(=O)N[C@H]1Cc2cccc(C(=O)O)c2OB1O	0.016
CCCC(=O)N[C@H]1Cc2cccc(C(=O)O)c2OB1O	0.12
CC(F)(F)CCC(=O)N[C@H]1Cc2cccc(C(=O)O)c2OB1O	0.03
